Most compounds without a hit are left out; they make up all but 2.1% or so of the library.
DSG3 Ab inh – inhibitors of pemphigus antibody binding to human desmoglein-3 | DSG3-coupled beads, scFv-anti-DSG3-GFP binding, flow cytometry; hits give low values | binding (percent of control), % at 10 µM | actives 0.48% (n = 310,000);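 active = binding more than 3 SD below its plate's average and above zero; inconclusive = below that plate limit but binding exactly zero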;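 note: hits lower antibody fragment binding to DSG3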
Runt-CBFb FRET – inhibitors of human RUNX1 Runt domain binding to CBFb; AID 1496; actives 0.46% (n = 220,000); Cerulean-Runt/Venus-CBFb FRET ratio 530/480, 1 h; inhibition, % at 20 µM;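 active = inhibition over about 50% at 20 µM in the single-dose screen, limit read from the data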;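 note: 0% = DMSO wells and 100% = excess unlabeled CBFb competitor control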
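Assay system: Cerulean-Runt domain fusion protein, energy donor; Signal: fluorescence energy transfer, 422 nm excitation, 530/480 nm emission; Timing: 1 h compound exposure, room temperature; Control set: unlabeled CBFb; Medium: Tris buffer pH 7.5 with salts and BSA; Compound: single test concentration of 20 µM, 1% DMSO final; Probe or stimulus: Venus-CBFb 100 nM.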
RanGTP-Imp inh – disruptors of Ran-importin-beta complex formation – biochemical, FRET, CFP-Ran, YFP-importin-beta, homogeneous, primary screen; cell-free CFP-Ran/YFP-importin-beta FRET ratio; inhibition, % (no concentration beside the values); actives 1.1% (n = 300,000);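 active = more than half of the replicate wells show a fall in the fluorescence ratio signal beyond about 16%, limit read from the data, passing the limit was not always enough; inconclusive = exactly half of the replicate wells pass the set limit; inactive = fewer than half of replicates pass the limit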;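 note: 0% = DMSO wells and 100% = Ran loaded with GDP instead of GTP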
Runt-SMMHC FRET – blocks binding of human RUNX1 Runt domain to CBFb-SMMHC | inhibition, % at 20 µM | Q01196+Q13951 | AID 1434 | actives 0.74% (n = 220,000) | Cerulean-Runt/Venus-CBFb-SMMHC FRET ratio 530/480, 1 h;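 active = mean inhibition across duplicate retests at 20 µM reaching about 50%, limit read from the data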;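 note: 0% = DMSO wells and 100% = wells with excess untagged CBFb-SMMHC; inhibitors lower the FRET ratio by blocking Runt binding to CBFb-SMMHC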
p-CIP stab down – compounds decreasing mouse p/CIP protein stability. Q05BA5. F442A p/CIP-EGFP cells, EGFP fluorescence, 16 h. decrease of EGFP signal, % at 10 µM. actives 0.01% (n = 290,000). AID 1984;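 active = EGFP signal decrease of at least 30% at 10 µM or well 3 SD below plate mean, unless failing retest; inactive = the rest, including hits failing retest or dose response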
Hck Nef HTS – human Hck-Nef kinase inhibition; P08631; Recombinant Hck-YEEI plus Nef, Z-Lyte FRET kinase assay; inhibition, % at 20 µM; actives 0.68% (n = 220,000); AID 463187;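 active = Hck-Nef kinase inhibition above about 50%, limit read from the data; inactive = inhibition below that limit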;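 note: 0% = DMSO with Hck plus Nef and 100% = Hck alone without Nef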
Active calls of the source: *; ? = inconclusive; . = no result shown; + = active, no number.

SMILES	DSG3 Ab inh	Runt-CBFb FRET	RanGTP-Imp inh	Runt-SMMHC FRET	p-CIP stab down	Hck Nef HTS
Cc1nc(C2CC(=O)OC23CCCCC3)cs1 (configuration not stated)	112.7	-2.0	-3.6	2.9	5.4	0.5
Cc1ccc2nc3c(cc(C(=O)NCCc4ccccc4)c(=N)n3CCCN3CCOCC3)c(=O)n2c1	98.6	.	168.1*	.	-10.7	.
COc1cc(-c2c(C#N)c(N)nc(SCc3ccncc3)c2C#N)cc(OC)c1OC	99.8	-3.2	8.2	3.5	0.1	1.5
CCN(CC)c1ccc(/C=N/NC(=O)c2cccc(S(=O)(=O)N3CCOCC3)c2)c(O)c1	.	20.3	-0.7	91.9*	-16.6	-61.7
N#C/C(=C/c1ccncc1)c1nc2ccccc2s1	92.0	-16.5	84.0*	-39.8	-73.5	16.0
COc1ccc(C(CNC(=O)CSc2ccc(Br)cc2C)N2CCOCC2)cc1 (configuration not stated)	104.1	.	-1.6	.	.	.
COc1cccc(OC)c1C(=O)Nc1sc2c(c1C(N)=O)CCN(Cc1ccccc1)C2	101.1	.	133.7*	.	-8.0	.
CCOC(=O)/C=C(\C)Sc1cc(O)c2ccccc2c1O	95.2	26.9	.	60.9*	-3.3	-167.3
O=C(CSc1nc(-c2ccccc2Cl)ns1)NCc1ccco1	.	-2.4	0.3	1.5	-6.1	0.2
CCCc1c(C)c(C#N)c2nc3ccccc3n2c1NCCCN1CCOCC1	103.5	19.6	9.2	53.7*	-12.4	16.3
COc1ccc(CCNC(=O)c2cc3c(=O)n4ccccc4nc3n(CCCN3CCOCC3)c2=N)cc1OC	116.2	.	16.2*	.	-7.5	.
O=C(Nc1ccccc1)c1ccc(C(=O)Nc2ccccc2)nc1	23.4*	-0.7	?	2.7	-5.7	16.5
CNC(=O)C[C@H]1C(=O)N(c2ccccc2)C[C@@H]1C	108.5	.	.	.	.	.
Cc1cc(=O)oc2cc(OC(=O)c3ccccc3)ccc12	102.9	4.5	-0.2	2.5	-6.2	-34.8
C#CCSc1nc(N)c2c(n1)OC(N)=C(C#N)C2c1cccnc1 (configuration not stated)	104.3	0.2	60.5*	3.0	-4.6	5.5
Nc1nc(C2CC(=O)OC23CCCCC3)cs1 (configuration not stated)	107.7	2.9	20.6*	-1.1	4.9	6.3
COC(=O)c1ccc(NC(=O)c2cc(-c3ccccn3)nc3ccccc23)cc1	4.9*	-2.6	-0.2	-3.2	-4.4	-0.4
O=C(CSc1nc(-c2ccccc2)nc2c1Cc1ccccc1O2)Nc1ccccc1	.	1.7	-4.1	0.0	-22.8	4.1
CCn1nc(NC(=O)C2CCCO2)c2cc3cc(C)ccc3nc21 (configuration not stated)	88.2	29.7	44.1*	45.1	6.7	9.2
CC(=O)c1ccc(C(=O)Nc2sc3c(c2C(N)=O)CCN(Cc2ccccc2)C3)cc1	144.4	.	55.3*	.	-45.2	.
CC(=O)C1=C(C)NC(SCC(=O)c2ccc(Cl)cc2Cl)=C(C#N)C1c1ccco1 (configuration not stated)	76.8*	-0.6	-42.8	-38.5	-0.9	3.3
O=C(N/N=C/C(Br)=C/c1ccccc1)c1cccs1	107.0	-0.3	6.7	-2.6	-15.0	15.8
Cc1cccc(N2CCN(S(=O)(=O)c3ccc4c(c3)CCCN4C(=O)C3CCC3)CC2C)c1 (configuration not stated)	107.5	.	-1.9	.	-2.8	.
COc1ccc(C(=O)Nc2sc(C)c(-c3ccccc3)c2C#N)cc1OC	90.2	2.1	79.4*	6.5	9.3	-10.8
O=C(Cc1nc2ccccc2[nH]1)N/N=C/c1ccccc1	101.8	1.8	.	0.3	-5.7	-0.1
SMILES	DSG3 Ab inh	Runt-CBFb FRET	RanGTP-Imp inh	Runt-SMMHC FRET	p-CIP stab down	Hck Nef HTS
CCCCCC(O)C=CC1C(O)CC(O)C1CC=CCCCC(=O)O (configuration not stated)	101.2	.	.	.	.	.
N#Cc1nc(-c2ccco2)oc1NCCc1ccccc1	.	0.0	1.8	-0.4	-15.6	0.5
CCCc1cc(-n2ccnc2)n2c(nc3ccccc32)c1C#N	114.4	88.5*	?	61.6*	-16.0	5.5
O=C(NCc1ccccc1)c1ncn(Cc2ccccc2)c1C(=O)NCc1ccccc1	106.5	.	.	.	.	.
Cc1ccc(C2C3=C(CCCC3=O)Nc3[nH]c(=S)[nH]c(=O)c32)cc1 (configuration not stated)	96.8	48.0	2.8	60.1*	-10.5	-25.1
CN(C)Cc1c(O)ccc2cc(-c3nc4ccccc4n3C)c(=O)oc12	99.2	.	132.4*	.	-5.2	.
Cc1ccc(NCCC(=O)c2ccccc2)cc1Cl	89.1*	2.1	-0.5	-0.5	-5.1	-11.4
Cc1ccc(C(c2cc(Br)ccc2O)N2CCSCC2)cc1 (configuration not stated)	100.7	.	2.5	.	.	.
COc1ccc(/C=C2/SC(=S)N(c3ccc(S(=O)(=O)Nc4nccs4)cc3)C2=O)cc1	.	-9.8	-5.6	-20.9	-16.4	59.2*
O=c1[nH]cc(NCCc2ccccc2)c(=O)[nH]1	104.3	8.6	43.2*	16.5	1.7	29.1
O=C1c2ccccc2C(=O)N1CCc1csc(NNc2nc(CCN3C(=O)c4ccccc4C3=O)cs2)n1	75.7*	.	3.3	4.2	-13.2	69.2*
Cc1cc(N2CCOCC2)n2nc(C)c(-c3ccccc3)c2n1	.	85.7*	.	135.8	-12.9	1.4
CC(C)C1OC2(C)OC(=N)C1(C#N)C(C#N)(C#N)C2c1ccccc1 (configuration not stated)	119.5	39.9	31.6*	63.2*	-6.2	21.1
Cc1ccc2nc3c(cc(S(=O)(=O)c4ccccc4)c(=N)n3C3CCCC3)c(=O)n2c1	93.8	.	.	.	.	.
O=C1[C@H]2[C@@H](c3ccc(F)cc3)N3C(=O)N(c4cccc(Br)c4)C(=O)[C@@]3(Cc3ccc(Cl)cc3)[C@H]2C(=O)N1C1CCCCC1	-6.5*	.	-0.9	.	-6.6	.
CN(C(=O)c1cc(COc2ccc(F)c(F)c2)on1)C1CCOC1 (configuration not stated)	97.9	.	0.7	.	-8.4	.
Cc1ccc(-c2nc(-c3nccc4ccccc34)oc2-c2ccccc2)cc1	82.6	6.9	1.1	72.2*	-1.3	33.4
CCN(CC)c1ccc2cc(-c3nc4ccccc4[nH]3)c(=O)oc2c1	374.0	19.3	129.1*	78.7*	-335.0	-8.7
CCN1CCc2c(sc(N)c2C(N)=O)C1	.	90.2*	101.2*	-15.6	6.6	6.7
Cc1cccc(-c2noc(CCCC(=O)NC3CCCCC3)n2)c1	96.3	.	1.7	.	-10.0	.
CCc1ccc(-c2cc(C(F)(F)F)n3nc(C(=O)Nc4c(C)nn(Cc5ccc(F)cc5)c4C)cc3n2)s1	94.0	10.6	58.4*	12.9	-5.2	7.9
COc1ccccc1CCC(=O)NC1CCCN(c2ccc(C(F)(F)F)cn2)C1 (configuration not stated)	98.4	.	0.7	.	0.7	.
CCOC(=O)c1ccc(Nc2nc(C(=O)OCC)nc3ccccc23)cc1	110.0	-1.4	2.0	-14.2	-23.9	1.3

Assay outcomes: PubChem BioAssay, several laboratories
